Measured values from ChEMBL document CHEMBL4732036, “Phenyl bioisosteres in medicinal chemistry: discovery of novel gamma-secretase modulators as a potential treatment for Alzheimer''s disease” (RSC Med Chem, 2021).
Converted amounts (≈) assume the structure as drawn.

Legend:
[1] = Solubility of compound in PBS buffer at pH 6.5 incubated for over night by HPLC-UV based LYSA assay; assay type: physicochemical
Summary of the method: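 Duplicate samples from 10 mM DMSO stocks. DMSO evaporated, residue dissolved in 0.05 M phosphate buffer, pH 6.5, stirred 1 h, shaken 2 h, left overnight, then filtered. Filtrate and its 1/10 dilution measured by direct UV or HPLC-UV against a four-point calibration curve.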

Gamma-secretase = test: Modulatory activity of gamma secretase in human H4 cells overexpressing human APP695 K595N/M596L mutant assessed as decrease in amyloidbeta42 levels at 24 hrs by Alphalisa method; assay type: cell-based
Summary of the method: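 H4 neuroglioma cells stably expressing APP695 Swedish mutant, in IMDM with 10% FCS and […] hygromycin B, at 37 °C, 5% CO2. Compounds added 3-4 h after plating and incubated 24 h, typically 4 µM down to 0.0013 µM in half-log steps (8 points), final Me2SO 0.4%. Secreted Aβ in supernatant quantified by AlphaLisa (3 h antibody mix, then donor beads 30 min, RT). IC50 by nonlinear regression.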

[2] = Distribution coefficient between 1-octanol and phosphate buffer, logD of the compound after 24 hrs by shake flask assay; assay type: physicochemical; settings: 1-octanol/phosphate buffer
Summary of the method: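 CAMDIS high-throughput shake-flask method. PVDF membranes impregnated with 1-octanol are dipped in 25 mM phosphate buffer, pH 7.4, containing the compound, then shaken 24 h at 23 °C. Remaining aqueous concentration measured by LC/MS. logD calculated from the aqueous concentration with and without octanol impregnation, and the phase ratio.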

Structure (SMILES) | solubility at 12 h [1] | IC50 (Gamma-secretase) | logD at 24 h [2]
Cc1nnc(C23CCC(Nc4nc(Cc5ccc(Cl)cc5)cc(C(C)(C)O)n4)(CC2)CC3)o1 | < 0.1 µg/mL | 146 nM | > 4
Cc1nnc(C23CC(Nc4nc(Oc5cccc(Cl)c5)n(C(C)C)n4)(C2)C3)o1 | 88 µg/mL (≈ 220 µM) | 214 nM | 4.1
Cc1nnc(C23CCC(Nc4nc5n(n4)CCCN5c4cccc(Cl)c4)(CC2)CC3)o1 | 132 µg/mL (≈ 300 µM) | 114 nM | 3.1
Cc1nnc(-c2ccc(Nc3nc4n(n3)CCCN4c3cccc(Cl)c3)cc2)o1 | < 0.1 µg/mL | 95 nM | 3.2
Cc1nnc(-c2ccc(Nc3nc(Cc4ccc(Cl)cc4)cc(C(C)(C)O)n3)cc2)o1 | < 0.1 µg/mL | 478 nM | > 4
Cc1nnc(C23CCC(Nc4nc5n(n4)CCCN5c4ccc(OC(F)(F)F)cc4)(CC2)CC3)o1 | 0.4 µg/mL (≈ 0.817 µM) | 21 nM | 3.7
Cc1cc(C23CC(Nc4nc5n(n4)CCCC[C@H]5c4ccc(F)c(F)c4F)(C2)C3)ncn1 | 1 µg/mL (≈ 2.27 µM) | 11 nM | 3.8
Cc1nnc(C23CC(Nc4nc5n(n4)CCCN5c4cccc(Cl)c4)(C2)C3)o1 | 167 µg/mL (≈ 420 µM) | 777 nM | 2.4
Cc1nnc(N2CC3CCC(C2)C3Nc2nc(Cc3ccc(Cl)cc3)cc(C(C)(C)O)n2)o1 (centres undefined) | 18 µg/mL (≈ 38.4 µM) | 38 nM | 4
Cc1nnc(-c2ccc(Nc3nc(Oc4cccc(Cl)c4)n(C(C)C)n3)cc2)o1 | < 0.1 µg/mL | 510 nM | > 4
Cc1cc(N2CC3CCC(C2)C3Nc2nc3n(n2)CCCC[C@H]3c2ccc(F)c(F)c2F)ncn1 (some centres undefined) | 7 µg/mL (≈ 14.5 µM) | 17 nM | 3.4
Cc1nnc(N2CC3CCC(C2)C3Nc2nc3n(n2)CCCN3c2cccc(Cl)c2)o1 (centres undefined) | 233 µg/mL (≈ 528 µM) | 34 nM | 2.7
Cc1nnc(C23CC(Nc4nc5n(n4)CCCN5c4ccc(OC(F)(F)F)cc4)(C2)C3)o1 | 3.2 µg/mL (≈ 7.15 µM) | 587 nM | 2.8
Cc1nnc(N2CC3CCC(C2)C3Nc2nc(Oc3cccc(Cl)c3)n(C(C)C)n2)o1 (centres undefined) | 104 µg/mL (≈ 234 µM) | 42 nM | 3.6
Cc1nnc(C23CCC(Nc4nc(Oc5cccc(Cl)c5)n(C(C)C)n4)(CC2)CC3)o1 | 15 µg/mL (≈ 33.9 µM) | 118 nM | 4.1
Cc1nnc(-c2ccc(Nc3nc4n(n3)CCCN4c3ccc(OC(F)(F)F)cc3)cc2)o1 | < 0.1 µg/mL | 227 nM | > 4
Cc1nnc(C23CC(Nc4nc(Cc5ccc(Cl)cc5)cc(C(C)(C)O)n4)(C2)C3)o1 | 11 µg/mL (≈ 25.8 µM) | 520 nM | 4
Cc1nnc(N2CC3CCC(C2)C3Nc2nc3n(n2)CCCN3c2ccc(OC(F)(F)F)cc2)o1 (centres undefined) | 106 µg/mL (≈ 216 µM) | 46 nM | 3.5
